We go through 16 compounds from PubChem BioAssay.

The structures appear in SMILES notation. The source made the active and inactive calls.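 Rule for the calls, unless noted: active = Her2 level under about 52% in both replicate screens, with viability over 70% of control (limit read from the data); inconclusive = Her2 under the limit in one screen only, or viability under 70%; inactive = Her2 level above the set limit.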

The nature of experiment [1]: Her2 expression decrease, cell viability multiplex – SKBR3 breast tumor cells, AlphaScreen, ATP viability, primary screen (AID 461).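 For Her2 level: lower value means less Her2 protein in the cells.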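 For viability: percent of carrier control wells set as 100% viability.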 The note with it: SKBR3 Her2 protein level, 18-24 h, measured here: SKBR3 viability, ATP luminescence, at 10 µM.
The target of experiment [2] is Receptor tyrosine-protein kinase erbB-2 (Homo sapiens) (UniProt P04626). The experiment is described as above. To be noted: 18-24 h, at 10 µM, stronger effect = lower value.
Chain of Receptor tyrosine-protein kinase erbB-2 (Homo sapiens) (P04626 whole entry, looked up): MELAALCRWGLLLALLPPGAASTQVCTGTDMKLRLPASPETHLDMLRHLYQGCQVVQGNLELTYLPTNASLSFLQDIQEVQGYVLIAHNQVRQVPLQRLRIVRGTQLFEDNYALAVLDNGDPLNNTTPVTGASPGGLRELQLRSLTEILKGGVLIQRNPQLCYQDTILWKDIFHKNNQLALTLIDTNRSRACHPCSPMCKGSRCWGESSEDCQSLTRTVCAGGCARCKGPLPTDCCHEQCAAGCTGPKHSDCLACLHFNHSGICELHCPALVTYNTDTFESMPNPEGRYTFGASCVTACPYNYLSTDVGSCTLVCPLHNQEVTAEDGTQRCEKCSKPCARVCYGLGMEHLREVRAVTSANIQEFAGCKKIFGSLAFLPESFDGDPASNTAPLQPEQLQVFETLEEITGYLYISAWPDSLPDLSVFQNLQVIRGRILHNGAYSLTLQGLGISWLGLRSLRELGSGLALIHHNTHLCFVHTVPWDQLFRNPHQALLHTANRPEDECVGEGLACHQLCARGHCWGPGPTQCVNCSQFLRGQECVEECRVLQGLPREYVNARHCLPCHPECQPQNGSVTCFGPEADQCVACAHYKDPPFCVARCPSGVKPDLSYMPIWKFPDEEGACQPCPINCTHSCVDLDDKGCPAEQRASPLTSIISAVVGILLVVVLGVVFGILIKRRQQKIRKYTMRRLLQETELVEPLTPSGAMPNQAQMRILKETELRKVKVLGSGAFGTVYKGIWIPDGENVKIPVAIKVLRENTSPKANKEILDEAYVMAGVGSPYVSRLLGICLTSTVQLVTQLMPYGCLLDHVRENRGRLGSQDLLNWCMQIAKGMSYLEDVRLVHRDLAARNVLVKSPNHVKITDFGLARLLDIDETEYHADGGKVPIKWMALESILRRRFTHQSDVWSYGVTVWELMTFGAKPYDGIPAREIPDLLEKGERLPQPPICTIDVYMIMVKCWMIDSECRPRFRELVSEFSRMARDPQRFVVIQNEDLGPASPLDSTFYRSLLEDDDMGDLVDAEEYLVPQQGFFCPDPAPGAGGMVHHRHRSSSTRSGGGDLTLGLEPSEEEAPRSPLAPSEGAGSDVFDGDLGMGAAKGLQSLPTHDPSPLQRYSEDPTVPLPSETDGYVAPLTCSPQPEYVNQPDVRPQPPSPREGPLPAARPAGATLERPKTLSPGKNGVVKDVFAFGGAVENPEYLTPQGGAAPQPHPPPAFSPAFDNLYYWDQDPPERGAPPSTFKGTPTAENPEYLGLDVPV
A short description of experiment [3]: reduced viability of SK-BR-3 breast cancer cells – cell-based, 24 h, human, pilot screen (AID 572;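 active = viability at or below 10% of carrier control in both of two separate runs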;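 note: compound exposure lasted between 18 and 24 h rather than exactly 24 h; 100% = carrier-treated control wells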). To be noted: SK-BR-3 viability, CellTiter-Glo luminescence, at 10 µM, stronger effect = lower value. (In general: Cellular ATP, detected with luciferase, serves as a proxy for viable cell number.)
Experiment [4] is described as follows: HUVEC growth inhibition – cell-based, human, primary screen (AID 575;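 active = viability at or below 30% in both replicate assays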;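 note: 100% = median of untreated cell wells with 0.1% DMSO on each plate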). The note with it: HUVEC proliferation, CellTiter-Glo luminescence, 72 h; at 10 µM; stronger effect = lower value. The method, boiled down: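 Test system: HUVEC primary cells. Quantity: 1250 endothelial cells in each well. Dosing: single-point 10 µM, DMSO 0.1% final. Incubation: 72 h treatment at 37 °C. Measured by: CTG luminescence. Control set: DMSO cell controls and MePR drug controls. Plate: collagen-coated 384-well format.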

A short description of experiment [5]: H69AR cell proliferation blockers – human, duplicate replicates, primary screen (AID 580;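 active = viability at or under a set limit in both replicates, limit being median viability minus 3 SD, cut at about 48% in these data, passing the limit was not always enough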;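 note: 100% = mean luminescence of untreated wells and 0% = no signal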). To be noted: H69AR lung tumor cells viability, ATP luminescence, 72 h; at 10 µM; stronger effect = lower value.
The nature of experiment [6]: MRP1 drug-resistance reversers in H69AR cells – cell-based, doxorubicin co-treatment, pilot screen (AID 601;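 active = viability loss from added drug above about 55%, and viability with drug at most 40%, in both replicates, limit read from the data, passing the limit was not always enough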). The note with it: CellTiter-Glo, 72 h, at 10 µM; for differential viability (reversal): stronger effect = higher value.
Experiment [7] is described as follows: yeast transport mutant growth inhibition pilot in 384-well plates, post-Golgi transport modulator project (AID 636; in the data active = inhibition above about 31%). To be noted: absorbance 615 nm, about 18 h, stronger effect = higher value.
Experiment [8] in a line: growth suppression of yeast trafficking mutant, preliminary HTS, modulators of trafficking downstream of Golgi apparatus project, 1536-format plate, OD 615 nm (AID 637; in the data active = inhibition above about 30%). To be noted: yeast transport mutant growth, absorbance 615 nm, 18 h; stronger effect = higher value.
Where [9] appears, read: H69AR cells + 2 uM doxorubicin, measured here: viability with 2 uM doxorubicin, stronger effect = lower value.
Setting [10] is: H69AR cells, compound alone cytotoxicity.

As for `COc1ccccc1N1CCN(C(=O)CCNS(=O)(=O)c2ccc3c(c2)CCC(=O)N3)CC1`, the viability in experiment [1] was 89%; in experiment [3] it was 89% (inactive); in experiment [4], 106% (inactive); in experiment [5], 89.8% (inactive); in experiment [6] (setting [9]) it was 90.4%; in experiment [6] (setting [10]) it was 89.8%. In addition, the Her2 level in experiment [2] is 81.5% (inactive). In addition, in experiment [6] (H69AR cells + 2 uM doxorubicin), the differential viability (reversal) was -0.605% (inactive). Besides, the inhibition was -4.53% (inactive) in experiment [7] and 2.62% (inactive) in experiment [8].
As to `COc1cccc(OC)c1C(=O)n1nc(C)cc1C`, the viability in experiment [1] is 84.5%; in experiment [3], 84.5% (inactive); in experiment [4], 110% (inactive); in experiment [5], 98.8% (inactive); in experiment [6] (setting [9]) it was 95.5%; in experiment [6] (setting [10]), 98.8%. Moreover, the Her2 level in experiment [2] was 87% (inactive). Besides, the differential viability (reversal) in experiment [6] (H69AR cells + 2 uM doxorubicin) is 3.22% (inactive). In addition, the inhibition in experiment [7] is 1.18% (inactive); in experiment [8], 4.1% (inactive).
As for `C=CCSC1=C(C#N)C(c2ccccc2)CC(=O)N1` (stereo not given), the viability is 106% in experiment [1]; 106% (inactive) in experiment [3]; 114% (inactive) in experiment [4]; 104% (inactive) in experiment [5]; 97.4% in experiment [6] (setting [9]); 104% in experiment [6] (setting [10]). For the same compound, in experiment [2], the Her2 level was 93.5% (inactive). For the same compound, in experiment [6] (H69AR cells + 2 uM doxorubicin), the differential viability (reversal) was 6.72% (inactive). The inhibition in experiment [7] is -1.87% (inactive); in experiment [8], -4.35% (inactive).
Turning to `CC(=O)Nc1ccc(Oc2ccc3nc(C)[nH]c3c2)cc1`, the viability is 97.5% in experiment [1]; 97.5% (inactive) in experiment [3]; 113% (inactive) in experiment [4]; 95.4% (inactive) in experiment [5]; 105% in experiment [6] (setting [9]); 95.4% in experiment [6] (setting [10]). Besides, the Her2 level in experiment [2] was 93.5% (inactive). Besides, the differential viability (reversal) in experiment [6] (H69AR cells + 2 uM doxorubicin) is -9.67% (inactive). Moreover, the inhibition was -6.58% (inactive) in experiment [7] and -10.3% (inactive) in experiment [8].
`CCOC(=O)c1ccc(N2C(=O)CC(NC3CCN(C(=O)c4ccc(F)cc4)CC3)C2=O)cc1` (stereo not given): the viability in experiment [1] is 102%; in experiment [3] it was 102% (inactive); in experiment [4], 103% (inactive); in experiment [5], 110% (inactive); in experiment [6] (setting [9]), 96%; in experiment [6] (setting [10]) it was 110%. The Her2 level in experiment [2] was 126% (inactive). Also, the differential viability (reversal) in experiment [6] (H69AR cells + 2 uM doxorubicin) was 14% (inactive). In addition, the inhibition was 1.45% (inactive) in experiment [7] and -5% (inactive) in experiment [8].
As for `CCOCCCNC(=O)c1c[nH]c2ccc(S(=O)(=O)Nc3cccc(OC)c3)cc2c1=O`, the viability in experiment [1] is 108%; in experiment [3], 108% (inactive); in experiment [4], 83.4% (inactive); in experiment [5] it was 99.9% (inactive); in experiment [6] (setting [9]) it was 93.3%; in experiment [6] (setting [10]), 99.9%. In addition, in experiment [2], the Her2 level is 106% (inactive). For the same compound, the differential viability (reversal) in experiment [6] (H69AR cells + 2 uM doxorubicin) was 6.57% (inactive). The results for the inhibition in experiment [7] and in experiment [8] were -5.66% (inactive) and -8.71% (inactive), respectively.
Consider `c1ccc(CNc2ncnc3ccccc23)cc1`, for which the viability is 86% in experiment [1]; 86% (inactive) in experiment [3]; 58.2% (inactive) in experiment [4]; 83.8% (inactive) in experiment [5]; 97.3% in experiment [6] (setting [9]); 83.8% in experiment [6] (setting [10]). Besides, the Her2 level in experiment [2] was 87% (inactive). In addition, the differential viability (reversal) in experiment [6] (H69AR cells + 2 uM doxorubicin) was -13.6% (inactive). Besides, the inhibition in experiment [7] was -5% (inactive); in experiment [8] it was 3.93% (inactive).
Take `Cc1cc(Cl)c(S(=O)(=O)N2CCN(c3ccc(F)cc3)CC2)cc1OCC(N)=O`: the viability was 82.5% in experiment [1]; 82.5% (inactive) in experiment [3]; 97.1% (inactive) in experiment [4]; 80.5% (inactive) in experiment [5]; 79.3% in experiment [6] (setting [9]); 80.5% in experiment [6] (setting [10]). Also, the Her2 level in experiment [2] was 100% (inactive). In experiment [6] (H69AR cells + 2 uM doxorubicin), the differential viability (reversal) is 1.14% (inactive). For the same compound, the inhibition in experiment [7] is -5.66% (inactive); in experiment [8], 8.85% (inactive).
For the compound `COc1ccc(N2CCN(Cc3nc4ccccc4c(=O)[nH]3)CC2)cc1`, the viability in experiment [1] was 104%; in experiment [3], 104% (inactive); in experiment [4] it was 92.1% (inactive); in experiment [5], 94.3% (inactive); in experiment [6] (setting [9]), 96.8%; in experiment [6] (setting [10]), 94.3%. In experiment [2], the Her2 level was 98% (inactive). For the same compound, the differential viability (reversal) in experiment [6] (H69AR cells + 2 uM doxorubicin) is -2.54% (inactive). Also, the inhibition in experiment [7] was -3.33% (inactive); in experiment [8], -5.57% (inactive).
On to `Cc1cc(=O)oc2cc(OCC(=O)OCc3nnc(-c4ccccc4)o3)ccc12`, for which the viability in experiment [1] was 106%; in experiment [3], 106% (inactive); in experiment [4], 84.1% (inactive); in experiment [5] it was 94.9% (inactive); in experiment [6] (setting [9]) it was 91.9%; in experiment [6] (setting [10]) it was 94.9%. Further, the Her2 level in experiment [2] is 92.5% (inactive). The differential viability (reversal) in experiment [6] (H69AR cells + 2 uM doxorubicin) is 3.04% (inactive). In addition, the inhibition in experiment [7] was -6.18% (inactive); in experiment [8], -0.16% (inactive).
Take `COc1ccc(C)cc1S(=O)(=O)N1CCN(Cc2ccccc2)CC1`: the viability is 98% in experiment [1]; 98% (inactive) in experiment [3]; 96.1% (inactive) in experiment [4]; 91.2% (inactive) in experiment [5]; 92.6% in experiment [6] (setting [9]); 91.2% in experiment [6] (setting [10]). Besides, in experiment [2], the Her2 level is 94.5% (inactive). Moreover, the differential viability (reversal) in experiment [6] (H69AR cells + 2 uM doxorubicin) was -1.38% (inactive). Besides, the inhibition in experiment [7] is -2.24% (inactive); in experiment [8], 1.13% (inactive).
Regarding `O=C(Nc1ccccc1C(F)(F)F)c1cc(S(=O)(=O)N2CCOCC2)ccc1F`, the viability in experiment [1] was 96.5%; in experiment [3] it was 96.5% (inactive); in experiment [4], 102% (inactive); in experiment [5], 90.4% (inactive); in experiment [6] (setting [9]), 81.5%; in experiment [6] (setting [10]), 90.4%. Besides, the Her2 level in experiment [2] was 91.5% (inactive). Moreover, the differential viability (reversal) in experiment [6] (H69AR cells + 2 uM doxorubicin) is 8.93% (inactive). The inhibition in experiment [7] is -6.49% (inactive); in experiment [8], 1.43% (inactive).
As for `CCC1c2ccc(C)n2CCN1C(=O)Nc1ccccc1OC` (stereo not given), the viability in experiment [1] was 89.5%; in experiment [3], 89.5% (inactive); in experiment [4] it was 97.7% (inactive); in experiment [5], 78.9% (inactive); in experiment [6] (setting [9]), 89.7%; in experiment [6] (setting [10]) it was 78.9%. The Her2 level in experiment [2] was 69.5% (inactive). The differential viability (reversal) in experiment [6] (H69AR cells + 2 uM doxorubicin) was -10.8% (inactive). Besides, the inhibition in experiment [7] was -6.13% (inactive); in experiment [8], 4.59% (inactive).
Turning to `O=C(CCCN1C(=O)c2ccccc2C1=O)Oc1ccc(F)cc1`, the viability in experiment [1] is 98%; in experiment [3], 98% (inactive); in experiment [4] it was 98.2% (inactive); in experiment [5], 94.8% (inactive); in experiment [6] (setting [9]), 85.2%; in experiment [6] (setting [10]) it was 94.8%. In addition, in experiment [2], the Her2 level is 98% (inactive). In addition, the differential viability (reversal) in experiment [6] (H69AR cells + 2 uM doxorubicin) is 9.54% (inactive). Also, the values for the inhibition in experiment [7] and in experiment [8] were -5.47% (inactive) and 1.29% (inactive), respectively.
With `Nc1nc2ccccc2n1C(=O)CCc1ccccc1`, the viability is 102% in experiment [1]; 102% (inactive) in experiment [3]; 44.8% (inactive) in experiment [4]; 48.4% (active) in experiment [5]; 76.1% in experiment [6] (setting [9]); 48.4% in experiment [6] (setting [10]). Besides, in experiment [2], the Her2 level was 83.5% (inactive). In experiment [6] (H69AR cells + 2 uM doxorubicin), the differential viability (reversal) is -27.6% (inactive). For the same compound, the inhibition is -2.11% (inactive) in experiment [7] and -2.67% (inactive) in experiment [8].
For `O=C(Nc1cccc(NC(=O)c2cccnc2)c1)c1cccnc1`, the viability in experiment [1] is 89%; in experiment [3], 89% (inactive); in experiment [4], 119% (inactive); in experiment [5] it was 86.7% (inactive); in experiment [6] (setting [9]) it was 88.9%; in experiment [6] (setting [10]) it was 86.7%. Moreover, the Her2 level in experiment [2] is 80% (inactive). In addition, the differential viability (reversal) in experiment [6] (H69AR cells + 2 uM doxorubicin) was -2.21% (inactive). Further, the values for the inhibition in experiment [7] and in experiment [8] were -5% (inactive) and 1.67% (inactive), respectively.

For orientation: viability means a read-out of living cells in per cent, often relative to untreated cells. Usually inhibition stands for the drop in the measured response relative to a control, in per cent.
